Screens: PubChem BioAssay, Broad Institute
An excerpt weighted towards active compounds, which were near 2.3% of everything screened.
PDI inh: PDI (human) enzyme inhibition; PDI insulin aggregation turbidity, A650, 90 min; inhibition, % at 10 µM; 350,000 tested, 0.052% active; AID 588391;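 active means mean inhibition across replicates of 30% or more, whatever share of single replicates reach that level; inconclusive means mean inhibition below 30% while every single replicate reaches 30%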
Target sequence (P07237 whole entry, looked up): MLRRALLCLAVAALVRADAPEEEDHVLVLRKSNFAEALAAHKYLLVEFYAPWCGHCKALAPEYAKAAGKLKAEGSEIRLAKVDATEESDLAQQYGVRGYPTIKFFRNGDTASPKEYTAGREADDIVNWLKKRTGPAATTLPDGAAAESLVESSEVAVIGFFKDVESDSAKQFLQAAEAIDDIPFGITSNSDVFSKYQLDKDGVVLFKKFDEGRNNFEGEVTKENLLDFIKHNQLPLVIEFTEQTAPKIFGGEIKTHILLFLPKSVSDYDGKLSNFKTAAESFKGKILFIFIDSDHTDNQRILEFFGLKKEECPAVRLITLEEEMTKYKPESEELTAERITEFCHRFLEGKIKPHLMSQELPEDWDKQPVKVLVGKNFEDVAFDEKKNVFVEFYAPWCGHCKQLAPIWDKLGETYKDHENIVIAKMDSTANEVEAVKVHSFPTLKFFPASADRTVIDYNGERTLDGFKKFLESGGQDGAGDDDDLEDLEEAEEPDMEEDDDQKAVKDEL
CFTR F508del cor: correctors of CFTR F508del function in bronchial epithelial cells; AID 720511; activity (quench increase), % at 7.58 µM; 350,000 tested, 0.36% active; CFBE cells, YFP halide quenching; stimulated with forskolin plus potentiator P3; % fluorescence drop versus neutral controls;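 active means mean added fluorescence quench of at least 8% versus neutral control, with both replicates also reaching 8%; inconclusive means only one of the mean or replicate conditions met; inactive means mean below 8% and not both replicates reaching 8%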;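 further: cells transiently co-express mutant CFTR-F508del with the halide-sensitive YFP; corrector assay measuring rescue of mutant channel to the surface after 24 h compound exposure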
DENV2 CPE: DENV2-induced cell death inhibition; DENV2-infected cells, cytopathic effect rescue, plate reader; CPE inhibition, % at 9.99 µM; 350,000 tested, 1.7% active; AID 651640; in the data active means CPE inhibition above about 20%, passing the limit was not always enough; inconclusive means no clear call, values can overlap the other calls; tested in BHK-21 cells;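 further: 0% = median of neutral control wells and 100% = median of positive control wells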
C2C12 statin: suppressors of simvastatin-induced myotoxicity in C2C12 myotubes; ATP luminescence, 48 h; scaled: DMSO 0, geranylgeraniol control 100; 330,000 tested, 0.78% active; AID 602340; rescue of ATP level, % at 7.49 µM;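 active means mean ATP rescue above about 67%, or every replicate alone reaching that limit, limit read from the data, passing the limit was not always enough; inconclusive means no clear call, values can overlap the other calls; inactive means mean under the limit and some replicate under it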;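 further: myotubes were challenged with 10 µM simvastatin during compound exposure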
ERp5 inh: blocks human ERp5 reductase activity on insulin; 350,000 tested, 0.05% active; AID 651711; inhibition, % at 9.99 µM; Q15084; ERp5 insulin aggregation, absorbance 650 nm, 90 min;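 active means mean replicate inhibition above about 25%, with every replicate also reaching it, limit read from the data, passing the limit was not always enough; inconclusive means only one of those two criteria met; inactive means neither criterion met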
Cneo AK release: causes C. neoformans cell lysis | adenylate kinase release luminescence, 4 h; normalised: neutral wells 0, clomiphene wells 100 | lysis activity, % at 15 µM | 360,000 tested, 0.2% active | AID 651654;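 active means mean lysis activity across replicates of at least 80%, whatever share of replicates individually reach that level; inactive means mean lysis activity below 80%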
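Test system: log-phase Cryptococcus neoformans yeast cells. Input: 5 × 10^6 yeast cells/mL. Medium: fresh YPD growth medium. Doses: single dose. Incubation: static 4 h at 37 °C with compound, 1 h detection. Measured by: luminescent adenylate kinase detection reagent. Read-out: signal increase indicating cell lysis. Benchmarks: Clomiphene.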
Active calls of the source: *; ? = inconclusive; · = not tested or not shown.

SMILES	PDI inh	CFTR F508del cor	DENV2 CPE	C2C12 statin	ERp5 inh	Cneo AK release
O=C(CCN1CCCCC1)NCC[C@H]1CC[C@@H](NC(=O)Cc2cccnc2)[C@@H](CO)O1	·	0	0	-5	0	-1
CCOC(=O)c1c(NC(=O)CSc2nnc(C)s2)sc2c1CCC(C)C2 (stereo not given)	0	·	·	98*	·	1
COC(=O)Nc1sccc1C(=O)Nc1sccc1C(=O)OC	-7	·	·	·	·	-6
CC(C)NC(=O)Nc1ccc2c(c1)C(=O)N([C@H](C)CO)C[C@@H](C)[C@H](CN(C)S(=O)(=O)c1ccccc1)O2	·	3	7	-15	-4	0
COc1ccccc1CNC(=O)C[C@@H]1CC[C@@H]2[C@H](COC[C@@H](O)CN2Cc2ccccc2)O1	·	-2	3	-20	7	109*
C[C@@H]1CN([C@@H](C)CO)C(=O)c2cc(NS(=O)(=O)c3cccs3)ccc2O[C@@H](C)CCCCO[C@@H]1CN(C)Cc1ccc2c(c1)OCO2	·	3	-19	·	·	7
Cc1ccc(S(=O)(=O)N(C)C[C@H]2OCCCC[C@@H](C)Oc3ccc(NS(=O)(=O)c4c(C)noc4C)cc3C(=O)N([C@@H](C)CO)C[C@H]2C)cc1	·	1	13	·	1	2
COc1cccc(NC(=O)N[C@@H]2CC[C@@H](CC(=O)NCc3ccncn3)O[C@H]2CO)c1	·	-1	1	1	-4	0
C[C@@H]1CN([C@H](C)CO)S(=O)(=O)c2ccc(-c3ccc(C#N)cc3)cc2O[C@H]1CN(C)Cc1cccc(F)c1	·	8.1*	0	-57	-4	1
O=C(Nc1ccc(Cl)cc1)N(CCCN1CCOCC1)Cc1cccs1	-12	0	26*	-19	4	0
c1ccc(CCN(Cc2ccccc2)Cc2nc(C3CC3)no2)cc1	1	8.9*	3	·	-5	·
C[C@@H]1CN([C@H](C)CO)C(=O)c2cc(NS(=O)(=O)c3cn(C)cn3)ccc2O[C@H]1CN(C)Cc1ccc(Cl)c(Cl)c1	·	2	18	17	1	1
C[C@@H]1CN([C@H](C)CO)C(=O)Cc2cc(NS(=O)(=O)c3ccc(F)cc3)ccc2O[C@H]1CN(C)C(=O)Nc1ccc2c(c1)OCO2	·	-1	·	12	·	·
CCC(=O)NC[C@@H]1[C@@H](c2ccc(-c3ccc(OC)cc3)cc2)[C@@H](CO)N1C(C)=O	·	-5	42*	·	4	·
C[C@@H]1CN([C@@H](C)CO)C(=O)c2cccc(NS(=O)(=O)c3cn(C)cn3)c2O[C@H]1CN(C)Cc1ccc(C(F)(F)F)cc1	·	1	-1	-8	1	1
CO[C@@H]1CN(C)C(=O)c2ccc(NC(=O)Nc3cccc(Cl)c3)cc2OC[C@H](C)N(C(=O)Nc2c(C)noc2C)C[C@H]1C	·	1	31*	·	0	·
Cc1ccccc1-c1ccc2c(c1)O[C@@H](CN(C)C(=O)Nc1ccc(F)cc1)[C@@H](C)CN([C@@H](C)CO)S2(=O)=O	·	1	0	-5	4	6
COc1cc(OC)c2c(c1)OC(c1ccc(OC)c(OC)c1)C(O)C2=O (stereo not given)	·	2	32*	-4	8	2
C[C@H](CO)N1C[C@H](C)[C@@H](CN(C)Cc2ccc(Oc3ccccc3)cc2)Oc2ccc(NC(=O)Nc3cccc4ccccc34)cc2CC1=O	·	0	-7	74*	-4	4
N#C[C@H]1[C@@H](c2ccccc2C2=CCCC2)[C@@H](CO)N1C(=O)C1CCC1	·	-1	37*	·	1	·
COc1cccc(OC)c1C(=O)N1CCN(Cc2c[nH]c3ccccc23)CC1	-6	-1	55*	2	2	2
COCC(=O)N1CC2(CN[C@@H](CO)c3c2c2ccc(OC)cc2n3C)C1	·	1	-6	·	·	·
C[C@H]1CN([C@@H](C)CO)C(=O)CCCn2nncc2CO[C@H]1CN(C)Cc1ccc(C(F)(F)F)cc1	·	1	·	8	·	·
CNC[C@@H]1Oc2ccc(NS(=O)(=O)c3ccc(F)cc3)cc2CC(=O)N([C@H](C)CO)C[C@H]1C	·	-5	?	4	-4	-1
OC[C@@H]1[C@@H](c2ccc(C#CC3(O)CCCC3)cc2)[C@H]2CN(Cc3cccnc3)CCCCN12	·	2	4	·	-3	-1
